Measurements as given in publication PMC2213236 (The Journal of Experimental Medicine, 2005).
Values belong to the substance of their own block, whether it stands above or below them.

What was measured:
[1] = test system: human CD4^+ T cell clones to proinsulin; format: cell-based; settings: for stimulation of clones by insulin and proinsulin: titrated from 1 μM to 0.1 nM, mean of triplicates ± SEM
Summary of the method: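 Clones were cultured in triplicate in IMDM with 5% pooled human serum and irradiated APCs (autologous or HLA-matched PBMCs at 20 Gy, or EBV B-cell lines at 50 Gy). Insulin or proinsulin was used at 10 μg/ml, with anti-HLA DR mAb at 5 μg/ml where indicated. RP-HPLC fractions were tested at 1/400. After 2 d, 3H-thymidine (0.5 μCi/well, 18 h) was added; β-scintillation; mean ± SEM of triplicates.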

[2] = Formation and reduction of the vicinal disulfide bond; format: physicochemical; settings: MS, unpublished data
murine T cells = settings: first 14 amino acids of the A-chain of bovine insulin; cited from earlier work
human T cells = settings: first 14 amino acids of the A-chain of bovine insulin; cited from earlier work
HLA DRB1*0404 = experiment: HLA DR binding; parameters: species or system human; settings: compared with the serine-substituted homologue
[3] = test system: proinsulin-specific CD4^+ T cell clones from two healthy HLA DR4^+ donors; experiment: Proliferation of proinsulin-specific CD4+ T cell clones from healthy donors; format: cell-based, human; settings: 13 clones from two healthy HLA DR4^+ donors (6 and 7 clones); unpublished data

Substance: S-6: serine substituted for the cysteine at A6
- proliferation of T cell clones to RP-HPLC fractions ([1]; S-6 peptide in similar experiments, unpublished data): No fractions stimulated proliferation

Substance: S-11: analogue peptide with serine substituted for cysteine at position A11 (KRGIVEQSSTSISSL)
- effect of TCEP reduction on ability to stimulate the clones ([1]; S-11 peptide (1 μM) treated with the disulfide-reducing agent TCEP): abolished the ability of S-11 to stimulate the clones
- formation of the vicinal disulfide bond ([2]; S-11 peptide in culture medium): within minutes

Substance: GIVEQCCASVCSLY
- recognition by T cells after immunization (murine T cells): recognized
- recognition by T cells after immunization (human T cells): recognized

Substance: insulin: clinical grade recombinant insulin
- HLA DR dependence of the response to insulin ([1]; clinical grade recombinant insulin 10 μg/ml, anti-HLA DR mAb 5 μg/ml): HLA DR dependent
- stimulation of clones by insulin and proinsulin [1]: stimulated the clones equally

Substance: KRGIVDQCCTSICSL
- potency relative to the human homologue (fold less potent) ([1]; mouse vs human insulin A1-13, 50—0.05 μM peptide): ~10 -fold less potent

Substance: proinsulin: Recombinant human proinsulin produced in-house, shown to be folded correctly and free of endotoxin
- stimulation of clones by insulin and proinsulin [1]: stimulated the clones equally

- effect of the vicinal disulfide bond on binding to HLA DR4 (HLA DRB1*0404): did not alter binding to HLA DR4
- effect of dithiothreitol on the vicinal disulfide bond ([2]; dithiothreitol treatment, mass increased by 2 Dltons): reduced the vicinal disulfide bond
Substance: KRGIVEQC-CTSISSL (disulfide)

Substance: KRGIVEQCCTSICSL [KR-A1-13]
- clones proliferating in response to peptide [3]: none
